Source: PubChem (several laboratories)
APJ ag: APJ receptor agonism; CHO-K1 APJ PathHunter beta-arrestin, luminescence; 0% DMSO wells, 100% apelin; activation, % at 20 µM; 0.11% of 330,000 active;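 active = activation more than six SD over the plate average, tested at 20 µM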
Target sequence (P35414 whole entry, looked up): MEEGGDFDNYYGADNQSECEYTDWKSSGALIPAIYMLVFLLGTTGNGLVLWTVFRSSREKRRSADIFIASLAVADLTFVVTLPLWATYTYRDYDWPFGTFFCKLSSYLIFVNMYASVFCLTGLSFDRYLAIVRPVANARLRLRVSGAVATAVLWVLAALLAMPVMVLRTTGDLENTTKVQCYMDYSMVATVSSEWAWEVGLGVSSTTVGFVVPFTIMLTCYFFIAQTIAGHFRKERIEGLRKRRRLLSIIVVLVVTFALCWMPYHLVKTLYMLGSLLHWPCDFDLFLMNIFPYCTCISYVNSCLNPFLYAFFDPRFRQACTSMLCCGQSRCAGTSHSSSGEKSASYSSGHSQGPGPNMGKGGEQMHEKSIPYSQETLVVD
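Test system: CHO-K1 APJ beta-arrestin complementation cell line. Amount: cell density 1000 per well. Controls: DMSO negative, 10 nM Apelin-13 positive. Signal: luminescent beta-gal fragment complementation, chemiluminescent substrate. Read-out basis: agonist-driven arrestin binding to APJ. Timing: compound stimulation 90 min at 25 °C, detection 60 min.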
CXCR6 block: inhibitors of human CXCR6 receptor; O00574; CHO-K1 PathHunter CXCR6 beta-arrestin, luminescence; inhibition, % at 20 µM; 0.36% of 360,000 active; AID 602244; in the data active = inhibition above about 34%, passing the limit was not always enough;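 note: antagonist mode with CXCL16 agonist at 10 nM final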
APJ antagonist: blocks the human apelin receptor APJ | P35414 | CHO-K1 APJ beta-arrestin complementation, luminescence | inhibition, % at 20 µM | 0.32% of 330,000 active | AID 2521;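 active = inhibition above about 40% at 20 µM, limit read from the data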;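 note: cells challenged with 10 nM apelin-13 agonist together with compound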
m5-HT2A agonist: agonists of mouse serotonin 5-HT2A receptor (HTR2A) | P35363 | CHO-K1 mHTR2A beta-arrestin complementation, luminescence; percent of 30 µM serotonin response | activation, % at 7.6 µM | 0.66% of 360,000 active | AID 624169;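 active = activation above a run cutoff, the mean activation of all tested compounds plus 3 SD, cut at about 14% in these data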
EBI2 antag: blocks human EBI2 receptor beta-arrestin signaling; P32249; EBI2 beta-arrestin recruitment, luminescence, 7a,25-OHC stimulated; inhibition, % at 5 µM; 0.81% of 360,000 active; AID 651636; in the data active = inhibition above about 38%;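 note: enzyme fragment complementation signal reports receptor beta-arrestin coupling in cells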
Target sequence (P32249 whole entry, looked up, the tested form may be a part): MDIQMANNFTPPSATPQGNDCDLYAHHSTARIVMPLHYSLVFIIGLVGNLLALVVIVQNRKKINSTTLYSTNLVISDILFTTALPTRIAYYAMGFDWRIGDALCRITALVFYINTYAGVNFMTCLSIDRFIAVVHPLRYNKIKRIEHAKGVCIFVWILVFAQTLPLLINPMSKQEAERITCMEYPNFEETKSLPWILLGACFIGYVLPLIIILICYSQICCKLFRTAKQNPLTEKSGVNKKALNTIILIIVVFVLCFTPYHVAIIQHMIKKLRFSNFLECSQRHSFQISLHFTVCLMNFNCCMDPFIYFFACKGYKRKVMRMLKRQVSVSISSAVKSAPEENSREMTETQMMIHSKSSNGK
CCR6 antagonist: CCR6 (human) receptor antagonism | AID 493098 | CHO-K1 CCR6 PathHunter beta-arrestin, luminescence, CCL20-stimulated | inhibition, % at 20 µM | 0.49% of 340,000 active;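 active = compounds whose inhibition of the agonist-driven luminescence signal at 20 µM reaches about 50%, limit read from the data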;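 note: cells stimulated with CCL20 at 14 nM final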
EBI2 antag conf: EBI2 (human) antagonism, single concentration confirmation. shares compounds with EBI2 antag. EBI2 beta-arrestin luminescence, 7a,25-OHC antagonism. inhibition, % at 5 µM. 29% of 2,400 active. AID 651997;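 active = inhibition of at least 50%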
EBI2 agonist: counter-screen for EBI2 antagonists: EBI2 agonist activity. shares compounds with EBI2 antag. AID 652000. EBI2-expressing cells, agonist mode, luminescence, 60 min; 0% vehicle, 100% 7α,25-dihydroxycholesterol control. activation, % at 5 µM. 2,400 tested, under 10 active;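 active = activation of at least 50%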
bGal counter: inhibits E. coli beta-galactosidase, counter-screen for EBI2 antagonists; shares compounds with EBI2 antag; purified beta-galactosidase, luminescent Galacton Star, 15 min; inhibition, % at 5 µM; 1% of 2,400 active; AID 652176;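 active = replicate-average signal at least 3 plate SD below neutral wells, shown as high inhibition, flagging enzyme-inhibiting false positives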;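 note: higher means stronger loss of beta-gal luminescence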
Large screens that a line does not name were inactive (follow-up assays come after a bar, where shown). Compounds with a hit are over-represented: about 2.1% of the library has one in this group of screens.

CC(NC(=O)/C=C/c1ccccc1)c1ccccc1 (configuration not stated)	none
N#Cc1nc(COc2ccc(F)cc2)oc1N1CCN(Cc2ccccc2)CC1	none
O=C(c1cc2cc(Br)ccc2o1)N1CCN(c2ccccc2)CC1	EBI2 antag 53 | EBI2 antag conf inactive | EBI2 agonist inactive | bGal counter inactive
O=C(O)c1ccc2nc(-c3ccco3)c(-c3ccco3)nc2c1	none
COc1ccc(CCC(=O)N2CCN(S(=O)(=O)c3ccc(OC(F)(F)F)cc3)CC2)cc1	EBI2 antag 54 | EBI2 antag conf inactive | EBI2 agonist inactive | bGal counter inactive
O=S(=O)(c1ccc(Cl)cc1)N1CCCC(c2nc(-c3ccc(F)cc3)no2)C1 (configuration not stated)	none
CCOc1ccc2nc(N/C(N)=N/C(=S)Nc3ccc(OC)cc3)nc(C)c2c1	EBI2 antag 44 | EBI2 antag conf inactive | EBI2 agonist inactive | bGal counter inactive
FC(F)(F)c1ccc(CN2C[C@@H]3C(c4ccc(Cl)nc4)C4(c5cccnc5)CC3(C4)[C@H]2c2ccccc2)cc1 (some centres not stated)	none (no result: CXCR6 block, m5-HT2A agonist, EBI2 antag)
Cc1cccc(NC(=O)c2cccc(NC(=O)c3ccco3)c2)c1C	none
CCOC(=O)c1c(C)[nH]c(C(=O)OCC(=O)N(CC(C)C)c2c(N)n(Cc3ccccc3)c(=O)[nH]c2=O)c1C	none
CCOC(=O)N1CCN(C(=O)/C=C/c2ccc(OC)cc2)CC1	EBI2 antag 90 | EBI2 antag conf 75 | EBI2 agonist inactive | bGal counter inactive
Cc1ccc(S(=O)(=O)N2CCOCC2)cc1C(=O)N(C)CCOc1ccc(Cl)cc1	none
Clc1cccc(-c2nnc(SC/C=C/c3ccccc3)n2Cc2ccco2)c1	EBI2 antag 45 | EBI2 antag conf inactive | EBI2 agonist inactive | bGal counter inactive
O=C(/C=C/c1ccc(F)cc1)N1CCN(S(=O)(=O)/C=C/c2ccccc2)CC1	EBI2 antag 95 | EBI2 antag conf 89 | EBI2 agonist inactive | bGal counter inactive
CC(=O)OCCN(C)c1cc(SC(C)C)c2nonc2c1[N+](=O)[O-]	none
CN(C)c1ccc(N=Nc2ccccc2Br)cc1	none
CCc1ccc(Nc2nnc(SC(C)C(=O)NC3CC3)s2)cc1 (configuration not stated)	none
CCCCNc1c(-c2cccc(-c3ccc(OC)cc3)c2)nc2cc(C)ccn12	none
COc1ccc(Nc2oc(COc3ccc(OC)cc3)nc2C#N)cc1	EBI2 antag 52 | EBI2 antag conf inactive | EBI2 agonist inactive | bGal counter inactive
Cc1cc(C)n2nc(SCC(=O)NC(=O)c3ccccc3)nc2n1	none
O=C(c1cc2ccccc2o1)N1CCN(c2ncccn2)CC1	EBI2 antag 59 | EBI2 antag conf inactive | EBI2 agonist inactive | bGal counter inactive
COc1ccc(CN(C)S(=O)(=O)c2nnc(NC(=O)c3ccccc3OC)s2)cc1OC	none
COc1ccc(NC(=O)N2CCCC(c3nc(-c4ccc(OC)cc4)no3)C2)cc1 (configuration not stated)	EBI2 antag 58 | EBI2 antag conf inactive | EBI2 agonist inactive | bGal counter inactive
CN(CCc1ccccn1)C1CCCN(S(=O)(=O)c2ccccc2)C1 (configuration not stated)	none
Cc1ccc(/C=N/NC(=O)CNC(=O)COc2ccccc2)cc1	none
Fc1cccc(-c2cc3nc4c(c(NCc5ccco5)n3n2)CCCC4)c1	none
CCOC(=O)/C(C#N)=C/c1c(N2CCN(Cc3ccc4c(c3)OCO4)CC2)nc2c(C)cccn2c1=O	none
Cc1ccc2oc(C(=O)N3CCC(O)(c4cccc(C(F)(F)F)c4)CC3)c(C)c2c1	EBI2 antag 56.9 | EBI2 antag conf inactive | EBI2 agonist inactive | bGal counter inactive
Cc1ccc(C)c(N2CCN(C(=O)c3csc4ccccc34)CC2)c1	EBI2 antag 48 | EBI2 antag conf inactive | EBI2 agonist inactive | bGal counter inactive
O=C(CN1CCC(n2nnc3cc(F)ccc32)CC1)NC1CCCCC1	none
FC(F)(F)c1cccc(Cn2cnc(NC(=S)NCCc3ccccc3)n2)c1	EBI2 antag 54 | EBI2 antag conf inactive | EBI2 agonist inactive | bGal counter inactive
CCc1ccc2oc(C(=O)N3CCN(c4ccc(OC)cc4)CC3)cc(=O)c2c1	EBI2 antag 91.2 | EBI2 antag conf 83.2 | EBI2 agonist inactive | bGal counter inactive
O=C(COc1ccc2ccccc2c1)N1CCN(C(=O)c2cccnc2)CC1	EBI2 antag 78 | EBI2 antag conf 64 | EBI2 agonist inactive | bGal counter inactive
O=C(CCSc1ccc(Cl)cc1)NC12CC3CC(CC(C3)C1)C2	EBI2 antag 54.4 | EBI2 antag conf inactive | EBI2 agonist inactive | bGal counter inactive
Cn1ccnc1C(=O)c1cc(SCC(=O)NCc2ccccc2)nc2ccccc12	EBI2 antag 44 | EBI2 antag conf inactive | EBI2 agonist inactive | bGal counter inactive
CC(C)n1c(SCC(N)=O)nc2c1c(=O)n(C)c(=O)n2C	none
COc1ccc(C(=O)Nc2oc(-c3ccccc3)c(-c3ccccc3)c2C#N)cc1	none
Cc1cc(C)c2cc(C(=O)N3CCC(C(=O)c4ccc(F)cc4)CC3)[nH]c2c1	EBI2 antag 90 | EBI2 antag conf 84 | EBI2 agonist inactive | bGal counter inactive
CC1CC(C)CN(S(=O)(=O)c2ccc(NN)nc2)C1 (configuration not stated)	none
COC(=O)c1c(-c2ccsc2)sc2ccc(-c3cc(OC)c(OC)c(OC)c3)cc12	EBI2 antag 55 | EBI2 antag conf inactive | EBI2 agonist inactive | bGal counter inactive
O=C(Nc1cnn(Cc2ccc(Cl)c(Cl)c2)c1)C12CC3CC(CC(C3)C1)C2	EBI2 antag 42 | EBI2 antag conf inactive | EBI2 agonist inactive | bGal counter inactive
CC(=O)C[C@H](O)CC(=O)[C@H]1OC(=O)[C@@H](C)C/C=C\Cc2ccccc21	none
O=C(NCC(c1ccco1)N1CCCCC1)c1cnc(Cl)c(Cl)c1 (configuration not stated)	none
CCc1ccc(OCC(=O)N2CCN(c3ccccc3F)CC2)cc1	EBI2 antag 64.7 | EBI2 antag conf 75.5 | EBI2 agonist inactive | bGal counter inactive
CC(=O)Nc1ccc(S(=O)(=O)N2CCN(CC(O)COc3ccc4ccccc4c3)CC2)cc1 (configuration not stated)	EBI2 antag 57 | EBI2 antag conf inactive | EBI2 agonist inactive | bGal counter inactive
Cc1ccc(C(=O)NCc2ccc3c(c2)OCO3)c(Cl)c1	none (no result: APJ ag, APJ antagonist, CCR6 antagonist)
COc1ccc(CNC(=O)c2cc(=O)c3cc(C)c(C)cc3o2)cc1	EBI2 antag 56 | EBI2 antag conf inactive | EBI2 agonist inactive | bGal counter inactive
